In ChEMBL document CHEMBL4425151, “Design, Synthesis, and Initial Evaluation of Affinity-Based Small-Molecule Probes for Fluorescent Visualization and Specific Detection of Keap1” (J Med Chem, 2016):
Active and inactive are the calls of the source. No cut-off for these calls is given here.

Tests used:
[1] = target: T1, Kelch-like ECH-associated protein 1 (Homo sapiens, UniProt Q14145); assay: Inhibition of FITC-labeled 9-mer Nrf2 peptide amide binding to human KEAP1 kelch domain (322 to 609 residues) expressed in Escherichia coli Arctic(DE3) cells incubated for 30 mins by fluorescence polarization assay
T1 sequence (Q14145 whole entry, the tested form may be a part): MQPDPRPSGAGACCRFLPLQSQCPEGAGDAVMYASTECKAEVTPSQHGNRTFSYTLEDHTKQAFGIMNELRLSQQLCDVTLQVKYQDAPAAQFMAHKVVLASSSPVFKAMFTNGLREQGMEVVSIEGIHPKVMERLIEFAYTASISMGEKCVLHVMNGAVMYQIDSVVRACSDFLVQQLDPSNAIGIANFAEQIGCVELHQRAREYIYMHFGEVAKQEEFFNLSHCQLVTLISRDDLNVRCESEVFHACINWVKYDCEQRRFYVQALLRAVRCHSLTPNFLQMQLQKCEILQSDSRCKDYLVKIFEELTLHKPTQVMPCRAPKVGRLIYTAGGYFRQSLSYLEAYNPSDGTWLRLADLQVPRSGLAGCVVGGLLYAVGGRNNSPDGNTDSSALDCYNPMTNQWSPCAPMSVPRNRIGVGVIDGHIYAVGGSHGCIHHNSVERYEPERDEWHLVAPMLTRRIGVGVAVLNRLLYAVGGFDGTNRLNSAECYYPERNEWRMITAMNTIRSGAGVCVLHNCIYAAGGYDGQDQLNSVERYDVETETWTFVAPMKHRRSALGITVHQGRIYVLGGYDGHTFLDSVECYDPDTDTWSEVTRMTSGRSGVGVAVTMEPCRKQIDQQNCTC

[2] = target: T1, Kelch-like ECH-associated protein 1; assay: Binding affinity to human KEAP1 kelch domain (322 to 609 residues) expressed in Escherichia coli Arctic(DE3) cells assessed as dissociation constant by biolayer interferometry method
Method in brief: (§1)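 Biotinylated probe immobilized on super streptavidin biosensor tips. Sequence: baseline, loading, second baseline, Keap1 Kelch domain association (kon), then dissociation (koff). Six Keap1 concentrations tested, all at 30 °C. Kinetic constants fitted from the sensorgrams, and Kd taken as koff/kon.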

[3] = target: T1, Kelch-like ECH-associated protein 1; assay: Binding affinity to human KEAP1 kelch domain (322 to 609 residues) expressed in Escherichia coli Arctic(DE3) cells assessed as association constant by biolayer interferometry method; method in brief: as §1
[4] = target: T1, Kelch-like ECH-associated protein 1; assay: Binding affinity to KEAP1 kelch domain in human NCM460 cells after 2 hrs by Western blot based affinity pulldown assay; format: cell-based
Method in brief: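 Streptavidin magnetic beads loaded with the biotin probe (50 µg/100 µL), 30 min at 4 °C, then free sites blocked with biotin. Beads incubated with NCM460 colonic cell lysate for 2 h at 4 °C with rotation and washed with TBS. Bound protein eluted in buffer with 2% SDS at 95 °C for 5 min. Analysed by SDS-PAGE and western blot with anti-Keap1 antibody.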

[5] = target: T1, Kelch-like ECH-associated protein 1; assay: Binding affinity to human KEAP1 kelch domain (322 to 609 residues) expressed in Escherichia coli Arctic(DE3) cells by biolayer interferometry method; method in brief: as §1
[6] = target: T1, Kelch-like ECH-associated protein 1; assay: Binding affinity to KEAP1 kelch domain in nucleus of human NCM460 cells at 10 uM after 10 hrs by DAPI staining based confocal microscopic analysis; format: cell-based
Method in brief: (§2)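 NCM460 colonic cells exposed to the FITC probe at 10 µM for 10 h, then fixed. Keap1 primary antibody applied overnight at 4 °C, then Alexa Fluor-labelled goat anti-rabbit secondary for 1 h at 37 °C. Nuclei stained with DAPI. Imaged by laser scanning confocal microscopy at excitation 570 and 340 nm for co-localization. Three separate experiments.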

[7] = target: T1, Kelch-like ECH-associated protein 1; assay: Binding affinity to KEAP1 kelch domain in cytoplasm of human NCM460 cells at 10 uM after 10 hrs by DAPI staining based confocal microscopic analysis; format: cell-based; method in brief: as §2
[8] = target: T1, Kelch-like ECH-associated protein 1; assay: Binding affinity to human KEAP1 kelch domain (322 to 609 residues) expressed in Escherichia coli Arctic(DE3) cells at 0.05 mM by isothermal titration calorimetry
Method in brief: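 ITC at 25 °C. Lyophilized Keap1 Kelch domain and the FITC probe both dissolved in 10 mM HEPES pH 7.4. Nineteen 2 µL injections of 0.05 mM probe, 2.5 min apart, stirred at 750 rpm, into cell holding 0.005 mM Kelch domain. Kd obtained from a 1:1 binding model fit.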

Row | IC50 [1] [nM] | K [2] [×10⁻³ /s] | K [3] [×10⁴ /M/s] | Activity [4] | Activity [5] | Kd [5] [nM] | EC50 [1] [nM] | Activity [6] | Activity [7] | Kd [8] [nM] | Structure (SMILES)
1 | 30.7 | – | – | – | – | – | – | – | – | – | COc1ccc(S(=O)(=O)N(CC(=O)O)c2ccc(N(CC(=O)O)S(=O)(=O)c3ccc(NC(=O)CCCC(=O)NCCN)cc3)c3ccccc23)cc1
2 | 74 | 1.35 | 6.24 | Active | Dose-dependent effect | 21.6 | – | – | – | – | COc1ccc(S(=O)(=O)N(CC(=O)O)c2ccc(N(CC(=O)O)S(=O)(=O)c3ccc(NC(=O)CCCC(=O)NCCNC(=O)CCCC[C@@H]4SC[C@@H]5NC(=O)N[C@@H]54)cc3)c3ccccc23)cc1
3 | – | – | – | – | – | – | 14.7 | Active | Active | 29.1 | COc1ccc(S(=O)(=O)N(CC(=O)O)c2ccc(N(CC(=O)O)S(=O)(=O)c3ccc(NC(=O)CCCC(=O)NCCNC(=S)Nc4ccc5c(c4)C(=O)OC54c5ccc(O)cc5Oc5cc(O)ccc54)cc3)c3ccccc23)cc1
